Measurements as given in ChEMBL document CHEMBL5058577, “EUbOPEN Chemogenomics Library 2 (Multiplex)” (2022).

Tested on: HEK-293T
Test: Multiplex assay against HEK293T
Format: toxicity, cell-based
Settings: human
Summary of the method: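 Phenotypes for tubulin, mitochondrial mass and membrane permeability are expressed as per cents of healthy-nucleus cells. Cells were stained live at seeding with Hoechst33342, BioTracker Green Microtubule Cytoskeleton Dye, MitoTracker Red and Annexin V Alexa Fluor 680, then imaged after compound addition on a CQ1 microscope at 37°C and 5% CO2. Machine-learning gating in CellPathfinder separated Hoechst high-intensity objects from normal cells, divided normal cells by nuclear state (healthy, pyknosed, fragmented) and divided pyknosed cells into mitotic or apoptotic.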

[1] = 12 h, 1 µM, compound concentration 1 uM, replicate 1
[2] = 12 h, 1 µM, compound concentration 1 uM, replicate 2
[3] = 12 h, 10 µM, compound concentration 10 uM, replicate 1
[4] = 12 h, 10 µM, compound concentration 10 uM, replicate 2
[5] = 24 h, 1 µM, compound concentration 1 uM, replicate 1
[6] = 24 h, 1 µM, compound concentration 1 uM, replicate 2
[7] = 24 h, 10 µM, compound concentration 10 uM, replicate 1
[8] = 24 h, 10 µM, compound concentration 10 uM, replicate 2
[9] = 48 h, 1 µM, compound concentration 1 uM, replicate 1
[10] = 48 h, 1 µM, compound concentration 1 uM, replicate 2
[11] = 48 h, 10 µM, compound concentration 10 uM, replicate 1
[12] = 48 h, 10 µM, compound concentration 10 uM, replicate 2

Br.CS(=O)(=O)Nc1c(O)ccc2c1CCCC2C1=NCCN1 (configuration not stated)
Population Apoptotic (%) [1]: 40% | Population Fragmented Nuclei (%) [1]: 7% | Population Healthy Nuclei (%) [1]: 80% | Population Hoechst High Intensity Objects (%) [1]: 5% | Population Membrane Permeable-Phenotype (%) [1]: 0% | Population Mitochondria Different-Phenotype (%) [1]: 45% | Population Mitotic Cells (%) [1]: 59% | Population Normal (%) [1]: 94% | Population Pyknosed Nuclei (%) [1]: 12% | Population Tubulin-Different-Phenotype (%) [1]: 26% | Total Cell Count [1]: 407 | Population Apoptotic (%) [2]: 43% | Population Fragmented Nuclei (%) [2]: 5% | Population Healthy Nuclei (%) [2]: 81% | Population Hoechst High Intensity Objects (%) [2]: 8% | Population Mitochondria Different-Phenotype (%) [2]: 52% | Population Mitotic Cells (%) [2]: 56% | Population Normal (%) [2]: 91% | Population Tubulin-Different-Phenotype (%) [2]: 18% | Total Cell Count [2]: 334 | Population Apoptotic (%) [3]: 48% | Population Fragmented Nuclei (%) [3]: 8% | Population Healthy Nuclei (%) [3]: 76% | Population Hoechst High Intensity Objects (%) [3]: 12% | Population Membrane Permeable-Phenotype (%) [3]: 0% | Population Mitochondria Different-Phenotype (%) [3]: 60% | Population Mitotic Cells (%) [3]: 52% | Population Normal (%) [3]: 87% | Population Pyknosed Nuclei (%) [3]: 14% | Population Tubulin-Different-Phenotype (%) [3]: 33% | Total Cell Count [3]: 381 | Population Apoptotic (%) [4]: 55% | Population Fragmented Nuclei (%) [4]: 6% | Population Healthy Nuclei (%) [4]: 79% | Population Hoechst High Intensity Objects (%) [4]: 14% | Population Mitochondria Different-Phenotype (%) [4]: 67% | Population Mitotic Cells (%) [4]: 44% | Population Normal (%) [4]: 85% | Population Tubulin-Different-Phenotype (%) [4]: 26% | Total Cell Count [4]: 292 | Population Apoptotic (%) [5]: 38% | Population Fragmented Nuclei (%) [5]: 10% | Population Healthy Nuclei (%) [5]: 79% | Population Hoechst High Intensity Objects (%) [5]: 5% | Population Membrane Permeable-Phenotype (%) [5]: 1% | Population Mitochondria Different-Phenotype (%) [5]: 34% | Population Mitotic Cells (%) [5]: 61% | Population Normal (%) [5]: 94% | Population Pyknosed Nuclei (%) [5]: 10% | Population Tubulin-Different-Phenotype (%) [5]: 21% | Total Cell Count [5]: 549 | Population Apoptotic (%) [6]: 55% | Population Fragmented Nuclei (%) [6]: 6% | Population Healthy Nuclei (%) [6]: 80% | Population Hoechst High Intensity Objects (%) [6]: 8% | Population Membrane Permeable-Phenotype (%) [6]: 0% | Population Mitochondria Different-Phenotype (%) [6]: 41% | Population Mitotic Cells (%) [6]: 44% | Population Normal (%) [6]: 91% | Population Pyknosed Nuclei (%) [6]: 13% | Population Tubulin-Different-Phenotype (%) [6]: 17% | Total Cell Count [6]: 387 | Population Apoptotic (%) [7]: 30% | Population Fragmented Nuclei (%) [7]: 11% | Population Healthy Nuclei (%) [7]: 75% | Population Hoechst High Intensity Objects (%) [7]: 6% | Population Membrane Permeable-Phenotype (%) [7]: 0% | Population Mitochondria Different-Phenotype (%) [7]: 40% | Population Mitotic Cells (%) [7]: 69% | Population Normal (%) [7]: 93% | Population Pyknosed Nuclei (%) [7]: 12% | Population Tubulin-Different-Phenotype (%) [7]: 23% | Total Cell Count [7]: 451 | Population Apoptotic (%) [8]: 34% | Population Healthy Nuclei (%) [8]: 77% | Population Hoechst High Intensity Objects (%) [8]: 11% | Population Mitochondria Different-Phenotype (%) [8]: 46% | Population Mitotic Cells (%) [8]: 65% | Population Normal (%) [8]: 88% | Population Pyknosed Nuclei (%) [8]: 10% | Population Tubulin-Different-Phenotype (%) [8]: 21% | Total Cell Count [8]: 377 | Population Apoptotic (%) [9]: 12% | Population Fragmented Nuclei (%) [9]: 14% | Population Healthy Nuclei (%) [9]: 78% | Population Hoechst High Intensity Objects (%) [9]: 4% | Population Membrane Permeable-Phenotype (%) [9]: 0% | Population Mitochondria Different-Phenotype (%) [9]: 20% | Population Mitotic Cells (%) [9]: 87% | Population Normal (%) [9]: 95% | Population Pyknosed Nuclei (%) [9]: 7% | Population Tubulin-Different-Phenotype (%) [9]: 14% | Total Cell Count [9]: 859 | Population Apoptotic (%) [10]: 29% | Population Fragmented Nuclei (%) [10]: 11% | Population Hoechst High Intensity Objects (%) [10]: 6% | Population Mitochondria Different-Phenotype (%) [10]: 22% | Population Mitotic Cells (%) [10]: 70% | Population Normal (%) [10]: 93% | Population Pyknosed Nuclei (%) [10]: 9% | Population Tubulin-Different-Phenotype (%) [10]: 12% | Total Cell Count [10]: 532 | Population Apoptotic (%) [11]: 34% | Population Fragmented Nuclei (%) [11]: 16% | Population Healthy Nuclei (%) [11]: 76% | Population Hoechst High Intensity Objects (%) [11]: 4% | Population Membrane Permeable-Phenotype (%) [11]: 1% | Population Mitochondria Different-Phenotype (%) [11]: 22% | Population Mitotic Cells (%) [11]: 65% | Population Normal (%) [11]: 95% | Population Pyknosed Nuclei (%) [11]: 6% | Population Tubulin-Different-Phenotype (%) [11]: 12% | Total Cell Count [11]: 671 | Population Apoptotic (%) [12]: 48% | Population Fragmented Nuclei (%) [12]: 14% | Population Healthy Nuclei (%) [12]: 79% | Population Membrane Permeable-Phenotype (%) [12]: 0% | Population Mitochondria Different-Phenotype (%) [12]: 27% | Population Mitotic Cells (%) [12]: 51% | Population Pyknosed Nuclei (%) [12]: 5% | Population Tubulin-Different-Phenotype (%) [12]: 11% | Total Cell Count [12]: 584
